Measured values published in paper PMC8048816 (Angewandte Chemie (International Ed. in English), 2021).
Where two headings read alike, the source gives them in different places.

Tests used:
Assay type in all cases: binding
[1] = target: T1, LecA (Pseudomonas aeruginosa, UniProt Q05097); conditions: for FP with 2ME Inhibition [%] at 4 mM / FP Inhibition [%] at 4 mM: 4 mM catechol, average and std. dev. of 3 experiments; for FP with 2ME Inhibition [%] at 4 mM: with 2-mercaptoethanol; for FP Inhibition [%] at 4 mM: without 2-mercaptoethanol
T1 sequence (Q05097 2-122 limits assumed): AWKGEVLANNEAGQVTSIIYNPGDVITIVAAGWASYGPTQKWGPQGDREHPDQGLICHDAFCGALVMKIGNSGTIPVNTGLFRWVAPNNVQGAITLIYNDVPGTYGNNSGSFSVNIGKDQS
How it was run: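 Competitive fluorescence polarization assay measuring displacement of a Cy5-labelled galactoside probe from LecA. The Cy5 probe replaced an earlier fluorescein conjugate to avoid spectral overlap. Test compound at 4 mM, with or without 2-mercaptoethanol; some compounds at 25 % DMSO. Methyl α-D-galactoside as positive control. Percent inhibition given as average and std. dev. of 3 experiments.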

[2] = target: T1, LecA; test: thermal shift assay; conditions: change of LecA melting point, 4 mM test compound, average of two experiments
[3] = target: T2, 5FW‐LecA (Pseudomonas aeruginosa, UniProt Q05097); test: protein-observed 19F; conditions: 1.5 mM catechol, 200 µM 5FW-LecA; n.s.=not significant
T2 sequence (Q05097 2-122 limits assumed): T1 sequence (Q05097 2-122 limits assumed)

[4] = target: T1, LecA; test: surface plasmon resonance
How it was run: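 Recombinant LecA was immobilized for SPR. Test compound was injected at two concentrations: 0.2 and 1 mM, or 0.2 and 0.5 mM for some compounds. Steady-state binding responses were read from sensorgrams. 0.1 mM pNPGal was injected as positive control to monitor LecA activity and normalize data. Kd came from multi-cycle kinetic analyses of prioritized compounds.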

[5] = target: Langerin ECD (Homo sapiens, UniProt Q9UJ71); test: 1H STD competition NMR with mannose; conditions: 1 mM compound, 20 μM Langerin ECD, 100 mM D-mannose
Chain of Langerin ECD (Q9UJ71 65-328 limits assumed): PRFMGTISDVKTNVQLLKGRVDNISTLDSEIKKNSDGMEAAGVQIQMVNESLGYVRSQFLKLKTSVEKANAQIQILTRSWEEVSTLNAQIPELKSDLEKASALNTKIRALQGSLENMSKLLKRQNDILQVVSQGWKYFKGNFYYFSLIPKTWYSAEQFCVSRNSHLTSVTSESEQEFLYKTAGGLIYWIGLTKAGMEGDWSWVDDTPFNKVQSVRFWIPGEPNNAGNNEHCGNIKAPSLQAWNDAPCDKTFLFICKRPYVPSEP

[6] = target: human Langerin CRD (Homo sapiens, UniProt Q9UJ71, V278A); test: 1H-15N HSQC NMR; conditions: 1 mM compound, 100 μM Langerin CRD
Chain of human Langerin CRD (Q9UJ71 202-320 V278A): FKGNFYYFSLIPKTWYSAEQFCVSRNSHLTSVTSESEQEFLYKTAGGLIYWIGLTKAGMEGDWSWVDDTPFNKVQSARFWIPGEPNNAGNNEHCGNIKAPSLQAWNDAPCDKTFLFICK

[7] = target: T1, LecA; test: ligand-observed T1ρ relaxation NMR; conditions: for effect of excess Me‐α‐D‐Gal on T1ρ relaxation with LecA: displacement experiment; for T1ρ relaxation rate in presence of LecA: with vs without LecA
[8] = target: T1, LecA; conditions: read-out: inhibition at 3.3 mM
How it was run: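 Purchased virtual-screening hits from the NCI Diversity IV set, selected for structural diversity, were tested once at 3.3 mM. Assay: the established competitive fluorescence polarization assay, scoring displacement of a fluorescent galactoside ligand from LecA as percent inhibition.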

[9] = read-out: FP Inhibition [%] at 4 mM
[10] = read-out: FP with 2ME Inhibition [%] at 4 mM

Structure (SMILES)	FP with 2ME Inhibition [%] at 4 mM [1]	FP Inhibition [%] at 4 mM [1]	TSA ΔT [K] [2]	PrOF NMR CSP of W42 [ppm] [3]	inhibition at 4000 µM [1, 9] [%]	inhibition at 4000 µM [1, 10] [%]	Kd [4] [µM]	ligand efficiency ([4]; from SPR Kd)	reduction in peak intensities in STD NMR spectra in presence of mannose [5] [%]	effect of excess Me‐α‐D‐Gal on T1ρ relaxation with LecA [7]	T1ρ relaxation rate in presence of LecA [7]	inhibition at 3300 µM [8] [%]	chemical shift perturbations of Langerin CRD resonances [6]
Oc1ccccc1O [Compound 1, catechol]	none	inconcl.	−4.5 K	n.s.									
N#Cc1cccc(O)c1O [Compound 3, 3‐cyano catechol]			+1.8 K	0.045 ppm	23 ± 2	23	1110 ± 70	0.40	65				promoted chemical shift perturbations (CSPs)
Cc1ccc(O)c(O)c1 [Compound 11, 4‐methyl catechol]	none	inconcl.	−11.0 K	n.s.									

Continued, in another order:

FP with 2ME Inhibition [%] at 4 mM [1]	FP Inhibition [%] at 4 mM [1]	TSA ΔT [K] [2]	PrOF NMR CSP of W42 [ppm] [3]	inhibition at 4000 µM [1, 9] [%]	inhibition at 4000 µM [1, 10] [%]	Kd [4] [µM]	ligand efficiency ([4]; from SPR Kd)	reduction in peak intensities in STD NMR spectra in presence of mannose [5] [%]	effect of excess Me‐α‐D‐Gal on T1ρ relaxation with LecA [7]	T1ρ relaxation rate in presence of LecA [7]	inhibition at 3300 µM [8] [%]	Structure (SMILES)	chemical shift perturbations of Langerin CRD resonances [6]
none	inconcl.	−15.4 K	0.130 ppm						no significant effect	much weaker		CC(C)(C)c1ccc(O)c(O)c1 [Compound 13, 4‐tert‐butyl catechol]	
		+0.35 K	0.08 ppm	10 ± 2	11 ± 2				fully reversed to the free state	strongly increased	~10	CC(C)C(=O)c1ccc(O)c(O)c1 [Compound 21, 4‐isobutyryl catechol]	
		+0.36 K	0.110 ppm	39 ± 5	39							O=C(c1ccccc1)c1ccc(O)c(O)c1 [Compound 23, 4‐benzoyl catechol]	
			0.185 ppm	29 ± 3	22 ± 2							O=C(c1ccc(Cl)cc1)c1ccc(O)c(O)c1 [Compound 24, 4‐parachlorobenzoyl catechol]	
